In brackets after ≈: the same amount, converted by molar mass.
Columns and labels:
Type in all cases: functional, cell-based
SK-OV-3 = assay: Anticancer activity against human SKOV3 cells after 72 hrs by sulforhodamine B assay; settings: SK-OV-3, 72 h
How it was run: (§1)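 Cells kept in RPMI 1640 with 10% FBS and passaged with trypsin-EDTA. Seeded at 1-2 × 10^4 cells/well and grown 24 h, then given compounds dissolved in culture medium, in triplicate. Exposure 48 h at 37 °C in 5% CO2. Fixed with cold 10% TCA, stained with 0.4% SRB in 1% acetic acid, dye solubilized in 10 mM Tris base (pH 10.5), absorbance read at 520 nm. IC50 is the concentration giving 50% inhibition.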

XF498 = assay: Anticancer activity against human XF498 cells after 72 hrs by sulforhodamine B assay; settings: XF498, 72 h; how it was run: as §1
SK-MEL-2 = assay: Anticancer activity against human SK-MEL-2 cells after 72 hrs by sulforhodamine B assay; settings: SK-MEL-2, 72 h; how it was run: as §1
HCT-15 = assay: Anticancer activity against human HCT15 cells after 72 hrs by sulforhodamine B assay; settings: HCT-15, 72 h; how it was run: as §1
A549 = assay: Anticancer activity against human A549 cells after 72 hrs by sulforhodamine B assay; settings: A549, 72 h

Compound | IC50 (SK-OV-3) | IC50 (XF498) | IC50 (SK-MEL-2) | IC50 (HCT-15) | IC50 (A549)
COc1cccc2c1C(=O)c1c(O)c3c(c(O)c1C2=O)C[C@@](O)(C(=O)CO)C[C@@H]3O[C@H]1C[C@H](N)[C@H](O)[C@H](C)O1 [DOXORUBICIN] | 0.024 µg/mL (≈ 0.0442 µM) | 0.19 µg/mL (≈ 0.35 µM) | 0.015 µg/mL (≈ 0.0276 µM) | 0.02 µg/mL (≈ 0.0368 µM) | 
CCc1ccc(NC(=O)CCCC[C@@H](C)O[C@@H]2O[C@@H](C)[C@H](O)C[C@H]2O)cc1 | 0.24 µg/mL (≈ 0.632 µM) | 0.25 µg/mL (≈ 0.659 µM) | 0.11 µg/mL (≈ 0.29 µM) | 0.2 µg/mL (≈ 0.527 µM) | 0.34 µg/mL (≈ 0.896 µM)
C=CCN1CCN(C(=O)CCCC[C@@H](C)O[C@@H]2O[C@@H](C)[C@H](O)C[C@H]2O)CC1 | 0.32 µg/mL (≈ 0.832 µM) | 0.62 µg/mL (≈ 1.61 µM) | 0.53 µg/mL (≈ 1.38 µM) | 0.34 µg/mL (≈ 0.884 µM) | 0.54 µg/mL (≈ 1.4 µM)
CCCCCCCCCCCCCCNC(=O)CCCC[C@@H](C)O[C@@H]1O[C@@H](C)[C@H](O)C[C@H]1O | 0.24 µg/mL (≈ 0.509 µM) | 0.42 µg/mL (≈ 0.89 µM) | 0.11 µg/mL (≈ 0.233 µM) | 0.31 µg/mL (≈ 0.657 µM) | 0.16 µg/mL (≈ 0.339 µM)
C[C@H](CCCCC(=O)NCc1ccco1)O[C@@H]1O[C@@H](C)[C@H](O[C@@H]2O[C@@H](C)[C@H](O)C[C@H]2O)C[C@H]1O[C@@H]1O[C@@H](C)[C@H](O)C[C@H]1O | 0.01 µg/mL (≈ 0.0162 µM) | 0.07 µg/mL (≈ 0.114 µM) | 0.04 µg/mL (≈ 0.065 µM) | 0.06 µg/mL (≈ 0.0974 µM) | 0.08 µg/mL (≈ 0.13 µM)
C[C@H](CCCCC1CO1)O[C@@H]1O[C@@H](C)[C@H](O[C@@H]2O[C@@H](C)[C@H](O)C[C@H]2O)C[C@H]1O[C@@H]1O[C@@H](C)[C@H](O)C[C@H]1O (some centres undefined) | 0.14 µg/mL (≈ 0.262 µM) | 0.65 µg/mL (≈ 1.22 µM) | 0.65 µg/mL (≈ 1.22 µM) | 0.21 µg/mL (≈ 0.393 µM) | 0.76 µg/mL (≈ 1.42 µM)
CCCCCC[C@H](CCCCCCCCCCC(=O)OC)O[C@@H]1O[C@@H](C)[C@H](O[C@@H]2O[C@@H](C)[C@H](O)C[C@H]2O)C[C@H]1O[C@@H]1O[C@@H](C)[C@H](O)C[C@H]1O | 0.24 µg/mL (≈ 0.34 µM) | 0.32 µg/mL (≈ 0.454 µM) | 0.32 µg/mL (≈ 0.454 µM) | 0.1 µg/mL (≈ 0.142 µM) | 0.12 µg/mL (≈ 0.17 µM)
CCCCCC[C@H](CCCCCCCCCCC(=O)O)O[C@@H]1O[C@@H](C)[C@H](O[C@@H]2O[C@@H](C)[C@H](O)C[C@H]2O)C[C@H]1O | 0.32 µg/mL (≈ 0.571 µM) | 0.43 µg/mL (≈ 0.767 µM) | 0.33 µg/mL (≈ 0.588 µM) | 0.53 µg/mL (≈ 0.945 µM) | 0.64 µg/mL (≈ 1.14 µM)
C=CCCCCOC(=O)CCCC[C@@H](C)O[C@@H]1O[C@@H](C)[C@H](O)C[C@H]1O | 0.31 µg/mL (≈ 0.865 µM) | 0.15 µg/mL (≈ 0.418 µM) | 0.22 µg/mL (≈ 0.614 µM) | 0.12 µg/mL (≈ 0.335 µM) | 0.12 µg/mL (≈ 0.335 µM)
C[C@H](CCCCC(=O)NCCCN1CCCC1=O)O[C@@H]1O[C@@H](C)[C@H](O)C[C@H]1O | 0.65 µg/mL (≈ 1.62 µM) | 0.25 µg/mL (≈ 0.624 µM) | 0.33 µg/mL (≈ 0.824 µM) | 0.54 µg/mL (≈ 1.35 µM) | 0.76 µg/mL (≈ 1.9 µM)
C[C@H](CCCCCCN=[N+]=[N-])O[C@@H]1O[C@@H](C)[C@H](O[C@@H]2O[C@@H](C)[C@H](O)C[C@H]2O)C[C@H]1O[C@@H]1O[C@@H](C)[C@H](O)C[C@H]1O | 0.14 µg/mL (≈ 0.249 µM) | 0.43 µg/mL (≈ 0.766 µM) | 0.33 µg/mL (≈ 0.588 µM) | 0.14 µg/mL (≈ 0.249 µM) | 0.24 µg/mL (≈ 0.427 µM)

Continued, values first:

IC50 (SK-OV-3) | IC50 (XF498) | IC50 (SK-MEL-2) | IC50 (HCT-15) | IC50 (A549) | Compound
0.54 µg/mL (≈ 1.18 µM) | 0.52 µg/mL (≈ 1.13 µM) | 0.13 µg/mL (≈ 0.284 µM) | 0.75 µg/mL (≈ 1.64 µM) | 0.24 µg/mL (≈ 0.523 µM) | C[C@H](CCCCC(=O)OCc1cccc(Oc2ccccc2)c1)O[C@@H]1O[C@@H](C)[C@H](O)C[C@H]1O
0.02 µg/mL (≈ 0.0724 µM) | 0.09 µg/mL (≈ 0.326 µM) | 0.07 µg/mL (≈ 0.253 µM) | 0.05 µg/mL (≈ 0.181 µM) | 0.03 µg/mL (≈ 0.109 µM) | C[C@H](CCCCC(=O)O)O[C@@H]1O[C@@H](C)[C@H](O)C[C@H]1O [DAUMONE]
0.03 µg/mL (≈ 0.0486 µM) | 0.06 µg/mL (≈ 0.0971 µM) | 0.03 µg/mL (≈ 0.0486 µM) | 0.02 µg/mL (≈ 0.0324 µM) | 0.06 µg/mL (≈ 0.0971 µM) | CC1CCN(C(=O)CCCC[C@@H](C)O[C@@H]2O[C@@H](C)[C@H](O[C@@H]3O[C@@H](C)[C@H](O)C[C@H]3O)C[C@H]2O[C@@H]2O[C@@H](C)[C@H](O)C[C@H]2O)CC1
0.14 µg/mL (≈ 0.315 µM) | 0.43 µg/mL (≈ 0.967 µM) | 0.44 µg/mL (≈ 0.99 µM) | 0.54 µg/mL (≈ 1.21 µM) | 0.57 µg/mL (≈ 1.28 µM) | C[C@@H]1CCCCCCCCC(=O)O[C@@H]2C[C@@H](O)[C@H](C)O[C@H]2O[C@@H]2C[C@@H](O)[C@H](C)O[C@H]2O1
0.07 µg/mL (≈ 0.101 µM) | 0.05 µg/mL (≈ 0.0724 µM) | 0.09 µg/mL (≈ 0.13 µM) | 0.02 µg/mL (≈ 0.029 µM) | 0.07 µg/mL (≈ 0.101 µM) | C[C@H](CCCCC(=O)Nc1cccc(Br)c1)O[C@@H]1O[C@@H](C)[C@H](O[C@@H]2O[C@@H](C)[C@H](O)C[C@H]2O)C[C@H]1O[C@@H]1O[C@@H](C)[C@H](O)C[C@H]1O
0.73 µg/mL (≈ 1.64 µM) | 0.34 µg/mL (≈ 0.765 µM) | 0.33 µg/mL (≈ 0.742 µM) | 0.65 µg/mL (≈ 1.46 µM) | 0.63 µg/mL (≈ 1.42 µM) | C[C@@H]1O[C@H]2O[C@@H](C)CCCCCCCCC(=O)O[C@@H]3C[C@@H](O)[C@@H](O[C@H]3C)O[C@@H]2C[C@H]1O
0.73 µg/mL (≈ 1.31 µM) | 0.45 µg/mL (≈ 0.805 µM) | 0.43 µg/mL (≈ 0.77 µM) | 0.21 µg/mL (≈ 0.376 µM) | 0.78 µg/mL (≈ 1.4 µM) | CCCCCC[C@@H](C)O[C@@H]1O[C@@H](C)[C@H](O)C[C@H]1O[C@@H]1O[C@@H](C)[C@H](OC(=O)CCCC)C[C@H]1OC(=O)CCCC
0.14 µg/mL (≈ 0.254 µM) | 0.19 µg/mL (≈ 0.345 µM) | 0.41 µg/mL (≈ 0.745 µM) | 0.21 µg/mL (≈ 0.381 µM) | 0.13 µg/mL (≈ 0.236 µM) | COC(=O)CCCC[C@@H](C)O[C@@H]1O[C@@H](C)[C@H](O[C@@H]2O[C@@H](C)[C@H](O)C[C@H]2O)C[C@H]1O[C@@H]1O[C@@H](C)[C@H](O)C[C@H]1O
